Data reported in ChEMBL document CHEMBL3739303, “Targeting the Src Homology 2 (SH2) Domain of Signal Transducer and Activator of Transcription 6 (STAT6) with Cell-Permeable, Phosphatase-Stable Phosphopeptide Mimics Potently Inhibits Tyr641 Phosphorylation and Transcriptional Activity” (J Med Chem, 2015).
Activity calls are given as the source filed them. No cut-off for these calls is given here.

What was measured:
Mus musculus = species: Mus musculus; assay: Inhibition of IL2-induced STAT5 phosphorylation at Y694 in CD4+ T lymphocytes isolated from C57BL/6J mouse at 0.5 to 5 uM preincubated for 2 hrs followed by activation with plate-bound anti-CD3/anti-CD28 and IL2 for 15 mins by Western blot analysis; format: cell-based
How it was run: (§1)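 CD4+ T cells from C57BL/6J mice, sorted by AutoMACS; activated 15 min with plate-bound anti-CD3 and/or anti-CD28 with IL-2, IL-6 or IL-4; lysed with protease inhibitors plus 10 mM NaF and 1 mM Na3VO4; Bradford-normalised immunoblots for pSTAT1 (Tyr701), pSTAT5 (Tyr694), pSTAT6 (Tyr641) and total STATs.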

[1] = target: T1, Signal transducer and transcription activator 6 (Mus musculus) (UniProt P52633); assay: Inhibition of IL4-induced STAT6 phosphorylation at Y641 in CD4+ T lymphocytes isolated from C57BL/6J mouse preincubated for 2 hrs followed by activation with plate-bound anti-CD3/anti-CD28 and IL4 for 15 mins by Western blot analysis; format: cell-based; how it was run: as §1
T1 sequence (whole entry): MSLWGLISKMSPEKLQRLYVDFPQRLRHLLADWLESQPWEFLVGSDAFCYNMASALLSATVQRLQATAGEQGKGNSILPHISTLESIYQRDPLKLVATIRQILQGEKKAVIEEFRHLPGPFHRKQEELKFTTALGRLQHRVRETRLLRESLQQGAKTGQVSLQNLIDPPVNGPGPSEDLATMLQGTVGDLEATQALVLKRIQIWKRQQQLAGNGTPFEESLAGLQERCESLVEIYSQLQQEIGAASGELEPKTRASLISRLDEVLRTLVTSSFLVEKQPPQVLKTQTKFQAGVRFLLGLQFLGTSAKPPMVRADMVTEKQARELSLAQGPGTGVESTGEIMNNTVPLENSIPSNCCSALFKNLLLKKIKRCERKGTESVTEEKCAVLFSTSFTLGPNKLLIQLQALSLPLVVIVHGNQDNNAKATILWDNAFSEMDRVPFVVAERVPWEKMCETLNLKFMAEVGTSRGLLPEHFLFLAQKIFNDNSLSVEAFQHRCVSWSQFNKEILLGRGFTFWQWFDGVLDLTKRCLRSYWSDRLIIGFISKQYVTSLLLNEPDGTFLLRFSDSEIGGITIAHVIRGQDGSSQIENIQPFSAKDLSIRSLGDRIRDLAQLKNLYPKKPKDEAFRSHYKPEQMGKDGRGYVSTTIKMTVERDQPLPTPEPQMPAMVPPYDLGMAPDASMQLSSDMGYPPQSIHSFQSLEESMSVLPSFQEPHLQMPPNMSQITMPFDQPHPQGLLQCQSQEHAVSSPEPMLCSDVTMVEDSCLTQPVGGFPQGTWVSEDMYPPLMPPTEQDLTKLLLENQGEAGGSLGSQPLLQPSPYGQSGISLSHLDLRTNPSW

[2] = target: T2, Signal transducer and activator of transcription 6 (Homo sapiens) (UniProt P42226); assay: Inhibition of IL-13-stimulated STAT6 SH2 domain phosphorylation in human Beas-2B cells assessed as inhibition of CCL26 mRNA expression preincubated for 2 hrs followed by stimulation with IL-13 for 24 hrs by RT-PCR analysis
T2 sequence (whole entry): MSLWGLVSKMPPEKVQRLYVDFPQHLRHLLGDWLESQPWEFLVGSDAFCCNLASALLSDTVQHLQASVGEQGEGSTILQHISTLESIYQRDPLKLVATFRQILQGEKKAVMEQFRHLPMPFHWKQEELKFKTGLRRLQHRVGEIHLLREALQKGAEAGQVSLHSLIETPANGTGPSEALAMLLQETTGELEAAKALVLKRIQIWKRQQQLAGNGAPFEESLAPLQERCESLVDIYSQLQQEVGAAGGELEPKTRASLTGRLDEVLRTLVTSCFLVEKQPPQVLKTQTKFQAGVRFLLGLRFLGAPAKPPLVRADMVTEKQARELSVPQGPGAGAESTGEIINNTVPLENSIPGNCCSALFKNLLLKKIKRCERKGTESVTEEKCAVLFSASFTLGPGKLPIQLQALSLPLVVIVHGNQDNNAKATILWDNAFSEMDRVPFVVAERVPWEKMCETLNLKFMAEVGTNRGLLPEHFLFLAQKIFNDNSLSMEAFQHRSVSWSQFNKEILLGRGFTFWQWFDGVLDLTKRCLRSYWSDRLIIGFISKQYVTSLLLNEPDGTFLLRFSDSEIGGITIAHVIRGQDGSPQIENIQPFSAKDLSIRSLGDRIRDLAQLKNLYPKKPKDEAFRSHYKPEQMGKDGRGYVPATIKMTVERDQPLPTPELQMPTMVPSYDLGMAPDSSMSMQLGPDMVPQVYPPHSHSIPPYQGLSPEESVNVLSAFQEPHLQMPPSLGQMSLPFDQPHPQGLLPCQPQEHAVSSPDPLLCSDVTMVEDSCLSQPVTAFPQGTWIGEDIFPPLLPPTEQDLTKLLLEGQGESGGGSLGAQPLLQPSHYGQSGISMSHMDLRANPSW

[3] = target: T2, Signal transducer and activator of transcription 6 (Homo sapiens); assay: Inhibition of IL4-induced STAT6 phosphorylation in human MDA-MB-468 cells at 0.1 to 5 uM incubated for 2 hrs followed by stimulation with IL4 for 1 hr by Western blot assay; format: cell-based
How it was run: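 MDA-MB-468 breast cancer cells serum-starved, treated with prodrugs, then IL-4 stimulated; pSTAT6 read by Western blot.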

[4] = target: T2, Signal transducer and activator of transcription 6 (Homo sapiens); assay: Inhibition of IL4-stimulated STAT6 phosphorylation at tyrosine 641 in human Beas-2B cells at 0.025 to 5 uM incubated for 2 hrs followed by stimulation with IL4 for 1 hr by Western blot assay; format: cell-based
How it was run: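 Beas-2B seeded at 3.0 × 10^5 cells/well the day before; prodrugs from DMSO stocks added to final concentrations for 2 h, then IL-4 (2 ng/mL) for 1 h. PBS-washed cells lysed with PMSF, protein by modified Lowry; blots blocked in 3% BSA/TBST, probed for pSTAT6 (Tyr641), stripped and reprobed for total STAT6; ECL on X-ray film.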

inhibition [1]: Active | inhibition [2]: Dose-dependent effect | inhibition [3]: Active | inhibition [4]: Active
Structure (SMILES): C/C(=C\C(=O)N[C@H](C(=O)N1CCC[C@H]1C(=O)N(C)c1ccccc1)C(C)(C)C)c1ccc(C(F)(F)P(=O)(OCOC(=O)C(C)(C)C)OCOC(=O)C(C)(C)C)cc1
inhibition (Mus musculus): Active
